16 molecules from ChEMBL document CHEMBL3797168 (J Med Chem, 2016) can be followed below.

Experiment [1] concerns the target T1, Adenosine receptor A1 (Homo sapiens) (UniProt P30542).
T1 sequence (whole entry): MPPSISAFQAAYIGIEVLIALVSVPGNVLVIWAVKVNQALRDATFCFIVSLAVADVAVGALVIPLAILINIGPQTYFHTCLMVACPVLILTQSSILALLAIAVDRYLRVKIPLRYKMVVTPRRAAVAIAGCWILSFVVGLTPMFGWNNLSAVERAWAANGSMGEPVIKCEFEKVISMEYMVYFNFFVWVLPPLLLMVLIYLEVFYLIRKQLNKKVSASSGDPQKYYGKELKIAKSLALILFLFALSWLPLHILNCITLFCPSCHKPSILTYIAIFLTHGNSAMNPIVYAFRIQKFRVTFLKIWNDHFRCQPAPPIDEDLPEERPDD
Description: Displacement of [3H]N6-R-phenylisopropyladenosine from human adenosine A1 receptor expressed in CHO cell membranes at 10 uM incubated for 60 mins by liquid scintillation counting analysis.

In experiment [2] the target is Adenosine receptor A2a (Homo sapiens) (UniProt P29274). Description: Displacement of [3H]2-[p-(2-carboxyethyl)phenyl-ethylamino]-5'-N-ethylcarboxamido-adenosine from human adenosine A2A receptor expressed in HEK293 cell membranes at 10 uM incubated for 60 mins by liquid scintillation counting analysis.
Sequence of Adenosine receptor A2a (Homo sapiens) (P29274 whole entry): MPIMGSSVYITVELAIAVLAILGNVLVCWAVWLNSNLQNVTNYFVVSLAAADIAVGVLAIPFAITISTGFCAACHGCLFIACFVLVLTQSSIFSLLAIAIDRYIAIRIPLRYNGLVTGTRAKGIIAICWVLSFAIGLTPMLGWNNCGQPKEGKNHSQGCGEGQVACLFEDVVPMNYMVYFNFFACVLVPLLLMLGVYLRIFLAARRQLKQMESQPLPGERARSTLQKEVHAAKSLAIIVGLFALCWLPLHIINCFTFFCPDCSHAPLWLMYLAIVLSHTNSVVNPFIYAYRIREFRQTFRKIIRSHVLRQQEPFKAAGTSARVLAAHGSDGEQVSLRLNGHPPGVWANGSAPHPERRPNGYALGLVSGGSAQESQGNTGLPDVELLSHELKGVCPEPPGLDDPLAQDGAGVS
Experiment [3] has as its target T2, Adenosine receptor A3 (Homo sapiens, UniProt P0DMS8).
T2 sequence (P0DMS8 whole entry): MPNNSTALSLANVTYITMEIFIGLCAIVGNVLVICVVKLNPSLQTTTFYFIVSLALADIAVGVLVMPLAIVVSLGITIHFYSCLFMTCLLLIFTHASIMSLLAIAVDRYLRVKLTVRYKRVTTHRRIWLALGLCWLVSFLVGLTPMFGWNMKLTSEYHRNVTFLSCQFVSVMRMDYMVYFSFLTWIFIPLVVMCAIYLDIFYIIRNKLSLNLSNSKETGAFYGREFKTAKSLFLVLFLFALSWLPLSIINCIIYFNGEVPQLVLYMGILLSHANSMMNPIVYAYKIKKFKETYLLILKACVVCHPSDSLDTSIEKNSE
Description: Displacement of [125I]N6-(4-amino-3-iodobenzyl)adenosine-5'-N-methyl-uronamide from human adenosine A3 receptor expressed in CHO cell membranes incubated for 60 mins by liquid scintillation counting analysis.

Another experiment has as its target T3, Adenosine receptor A1 (Homo sapiens, UniProt P30542).
T3 sequence (P30542 whole entry): T1 sequence (whole entry)
Description: Displacement of [3H]N6-R-phenylisopropyladenosine from human adenosine A1 receptor expressed in CHO cell membranes incubated for 60 mins by liquid scintillation counting analysis.

In experiment [4] the target is T4, Adenosine receptor A3 (Mus musculus, UniProt Q61618).
T4 sequence (Q61618 whole entry): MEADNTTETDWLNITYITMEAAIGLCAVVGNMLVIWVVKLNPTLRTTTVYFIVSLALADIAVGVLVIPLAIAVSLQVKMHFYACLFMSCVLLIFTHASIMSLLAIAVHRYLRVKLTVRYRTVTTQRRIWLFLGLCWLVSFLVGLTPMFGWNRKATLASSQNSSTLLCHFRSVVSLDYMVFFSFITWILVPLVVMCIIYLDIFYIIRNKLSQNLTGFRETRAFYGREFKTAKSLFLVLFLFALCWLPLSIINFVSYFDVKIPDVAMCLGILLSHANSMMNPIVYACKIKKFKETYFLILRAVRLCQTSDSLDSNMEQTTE
The experiment can be described thus: Displacement of [125I]N6-(4-amino-3-iodobenzyl)adenosine-5'-Nmethyluronamide from mouse adenosine A3 receptor expressed in HEK293 cell membranes incubated for 60 mins by liquid scintillation counting analysis.

For experiment [5], the target named is T2, Adenosine receptor A3. Description: Agonist activity at recombinant human adenosine A3 receptor expressed in CHO cells assessed as inhibition of forskolin-stimulated cAMP accumulation preincubated for 30 mins followed by forsolkin addition measured after 15 mins by immunoassay. It counts as cell-based.
In experiment [6] the test system is Mus musculus. Description: Antineuropathic pain activity in mouse chronic constriction injury model assessed as time duration showing protection against mechanoallodynia at 3 micromol/kg administered as oral gavage on day 7. It counts as functional. An outline of the steps: (§1)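 Mice underwent sciatic nerve ligation (Bennett method). On day 7, at peak pain, they were dosed by oral gavage at 3 µmol/kg, n=3. Vehicle was 10% DMSO in 0.5% methylcellulose, diluted from a 5 mM DMSO stock. Ipsilateral hind paw withdrawal threshold (g) was followed over time. Experimenters were blinded.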

In experiment [7] the test system is Mus musculus. The experiment can be described thus: Antineuropathic pain activity in mouse chronic constriction injury model assessed as protection against mechanoallodynia at 3 micromol/kg administered as oral gavage on day 7. It counts as functional, organism-based. An outline of the steps: as §1
The target in experiment [8] is Delta-type opioid receptor (Homo sapiens, UniProt P41143).
Sequence of Delta-type opioid receptor (P41143 whole entry): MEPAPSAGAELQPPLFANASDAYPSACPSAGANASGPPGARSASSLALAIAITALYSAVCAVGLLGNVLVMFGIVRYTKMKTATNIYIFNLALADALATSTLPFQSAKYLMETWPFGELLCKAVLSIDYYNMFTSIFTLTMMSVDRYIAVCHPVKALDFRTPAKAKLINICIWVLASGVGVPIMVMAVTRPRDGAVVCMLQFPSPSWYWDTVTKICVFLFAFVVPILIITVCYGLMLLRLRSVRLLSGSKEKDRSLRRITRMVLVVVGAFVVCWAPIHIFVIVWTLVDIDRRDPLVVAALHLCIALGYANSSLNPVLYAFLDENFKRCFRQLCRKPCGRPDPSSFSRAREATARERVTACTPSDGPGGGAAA
The subject of experiment [9] is Mus musculus. The experiment can be described thus: Antineuropathic pain activity in mouse chronic constriction injury model assessed as protection against mechanoallodynia at 3 micromol/kg administered as oral gavage on day 7 measured at 1 hr. It counts as functional. An outline of the steps:
as §1

In experiment [10] the test system is Mus musculus. The experiment can be described thus: Antineuropathic pain activity in mouse chronic constriction injury model assessed as protection against mechanoallodynia at 3 micromol/kg administered as oral gavage on day 7 measured at 3 hrs. It counts as functional. An outline of the steps: as §1
Experiment [11] addresses Sodium-dependent dopamine transporter (Homo sapiens) (UniProt Q01959). Description: Increase in [3H]methyl (1R,2S,3S)-3-(4-fluorophenyl)-8-methyl-8-azabicyclo[3.2.1]octane-2-carboxylate binding to recombinant human DAT expressed in HEK293 cells at 10 uM by PDSP assay. It counts as cell-based.
Experiment [12] addresses T4, Adenosine receptor A3. Description: Agonist activity at mouse adenosine A3 receptor expressed in HEK293 cell membranes assessed as inhibition of forskolin-stimulated cAMP accumulation preincubated for 30 mins followed by forsolkin addition measured after 15 mins by immunoassay. It counts as functional, cell-based.

The source made the active and inactive calls.

Sequence of Sodium-dependent dopamine transporter (Homo sapiens) (Q01959 whole entry): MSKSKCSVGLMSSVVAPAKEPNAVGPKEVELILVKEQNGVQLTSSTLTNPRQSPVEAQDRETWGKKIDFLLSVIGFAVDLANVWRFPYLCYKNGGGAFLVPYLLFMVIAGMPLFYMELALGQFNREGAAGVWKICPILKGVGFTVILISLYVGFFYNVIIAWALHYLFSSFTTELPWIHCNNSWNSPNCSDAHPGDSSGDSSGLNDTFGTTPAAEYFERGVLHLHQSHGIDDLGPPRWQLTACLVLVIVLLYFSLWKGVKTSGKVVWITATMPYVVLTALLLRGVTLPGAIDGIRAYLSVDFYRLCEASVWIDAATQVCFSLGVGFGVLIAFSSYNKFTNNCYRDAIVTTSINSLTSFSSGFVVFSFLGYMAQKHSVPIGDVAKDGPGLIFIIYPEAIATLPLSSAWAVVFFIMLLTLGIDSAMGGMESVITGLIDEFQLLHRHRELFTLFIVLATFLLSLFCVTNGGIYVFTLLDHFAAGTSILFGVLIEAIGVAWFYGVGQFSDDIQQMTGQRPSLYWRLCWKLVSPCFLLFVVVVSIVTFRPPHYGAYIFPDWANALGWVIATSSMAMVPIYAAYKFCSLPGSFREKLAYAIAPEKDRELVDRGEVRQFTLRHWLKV

Turning to `CNC(=O)[C@@]12C[C@@H]1[C@@H](n1cnc3cnc(/C=C(\O)c4cnccn4)nc31)[C@H](O)[C@@H]2O`, the values for the inhibition in experiment [1] and in experiment [2] were 14% and 20%, respectively. In addition, the Ki on Adenosine receptor A3 [3] was determined as 1480 nM.
`CNC(=O)[C@@]12C[C@@H]1[C@@H](n1cnc3c(OC)nc(C#Cc4ccc(Cl)s4)nc31)[C@H](O)[C@@H]2O` had an inhibition in [2] of 27%. The inhibition constant Ki on Adenosine receptor A1 was 796 nM.
For the molecule `CNC(=O)[C@@]12C[C@@H]1[C@@H](n1cnc3cnc(NC)nc31)[C@H](O)[C@@H]2O`, the inhibition in [1] was 17%; in [2], less than 10%. This molecule also displayed a Ki at Adenosine receptor A3 [3] of 604 nM.
`CNC(=O)[C@@]12C[C@@H]1[C@@H](n1cnc3cnc(C#Cc4ccc(Cl)s4)nc31)[C@H](O)[C@@H]2O`: the inhibition in experiment [1] is less than 10%; in experiment [2], 18%. Also, the results for the Ki at Adenosine receptor A3 [3] and on Adenosine receptor A3 [4] were 60 nM and 396 nM, respectively. Further, the EC50 at Adenosine receptor A3 [5] stood at 26.9 nM. The Time in the experiment with Mus musculus [6] worked out at 5 h.
On to `CNC(=O)[C@@]12C[C@@H]1[C@@H](n1cnc3c(/C=C(\O)c4ccccc4)nc(Cl)nc31)[C@H](O)[C@@H]2O`, for which the inhibition in experiment [1] was determined as 30%; in experiment [2], 24%. This molecule also gave a Ki on Adenosine receptor A3 [3] of 1140 nM.
Consider `CNC(=O)[C@@]12C[C@@H]1[C@@H](n1cnc3c(C)nc(C#Cc4ccc(Cl)s4)nc31)[C@H](O)[C@@H]2O`, for which the figures for the inhibition in experiment [1] and in experiment [2] were less than 10% and 12%, respectively. The Ki was found to be 42.2 nM on Adenosine receptor A3 [3], 722 nM at Adenosine receptor A3 [4] and 5800 nM in [8]. For the same molecule, the EC50 at Adenosine receptor A3 [5] was 12.5 nM. Also, the result with Mus musculus [7] was Active.
As for `CNC(=O)[C@@]12C[C@@H]1[C@@H](n1cnc3c(NCc4cccc(Cl)c4)nc(C#Cc4ccc(F)c(F)c4)nc31)[C@H](O)[C@@H]2O`, the Activity was found to be 100% in the experiment on Mus musculus [9] and 23.7% in the experiment on Mus musculus [10].
On to `CNC(=O)[C@@]12C[C@@H]1[C@@H](n1cnc3c(C)nc(C#Cc4ccccc4)nc31)[C@H](O)[C@@H]2O`, for which the inhibition in experiment [1] was 15%; in [2], 34%. Also, the outcome with Mus musculus [7] was Active. Besides, the Activity in experiment [11] was found to be 200%.
`CNC(=O)[C@@]12C[C@@H]1[C@@H](n1cnc3c(NC)nc(C#Cc4ccccc4)nc31)[C@H](O)[C@@H]2O`: the outcome in the experiment on Mus musculus [7] was Active.
On to `CNC(=O)[C@@]12C[C@@H]1[C@@H](n1cnc3c(/C=C(\O)c4ccccc4Cl)nc(C#Cc4ccccc4Cl)nc31)[C@H](O)[C@@H]2O`, for which the inhibition in [1] is 28%; in experiment [2], 21%. At Adenosine receptor A3 [3], this molecule yielded an inhibitory constant (Ki) of 515 nM.
On to `CNC(=O)[C@@]12C[C@@H]1[C@@H](n1cnc3c(C)nc(C#Cc4ccc(C(C)(C)C)cc4)nc31)[C@H](O)[C@@H]2O`, for which the inhibition came out at 16% in experiment [1] and 15% in experiment [2].
As for `CNC(=O)[C@@]12C[C@@H]1[C@@H](n1cnc3c(/C=C(\O)c4ccccc4)nc(C#Cc4ccccc4)nc31)[C@H](O)[C@@H]2O`, the inhibition in experiment [1] and in experiment [2] was 16% throughout. The figures for the Ki at Adenosine receptor A3 [3] and on Adenosine receptor A3 [4] were 78.5 nM and 136 nM, respectively. Further, the EC50 at Adenosine receptor A3 [12] amounted to 4.86 nM. Moreover, in the experiment on Mus musculus [7], the outcome was Active.
Regarding `CNC(=O)[C@@]12C[C@@H]1[C@@H](n1cnc3c(C)nc(C#Cc4cnccn4)nc31)[C@H](O)[C@@H]2O`, the inhibition in [1] turned out to be 15%; in experiment [2], 17%.
The molecule `CNC(=O)[C@@]12C[C@@H]1[C@@H](n1cnc3c(C)nc(C#Cc4ccc(F)c(F)c4)nc31)[C@H](O)[C@@H]2O` displayed an inhibition in experiment [2] of 14%. In addition, the values for the Ki on Adenosine receptor A3 [3] and on Adenosine receptor A1 were 98.5 nM and 5430 nM, respectively.
For the molecule `CNC(=O)[C@@]12C[C@@H]1[C@@H](n1cnc3cnc(C#Cc4ccc(F)c(F)c4)nc31)[C@H](O)[C@@H]2O`, the inhibition in [1] stood at 17%; in experiment [2] it was 12%. On Adenosine receptor A3 [3], the affinity, expressed as Ki, was 124 nM.
Taken in the same sequence, the figures for `CNC(=O)[C@@]12C[C@@H]1[C@@H](n1cnc3c(/C=C(\O)c4ccc(C(C)(C)C)cc4)nc(C#Cc4ccc(C(C)(C)C)cc4)nc31)[C@H](O)[C@@H]2O` were 24%, 19% and 94.3 nM.
